Twelve molecules from PubChem BioAssay can be followed below.

Active and inactive are the calls of the source.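 Rule for the calls, unless noted: active = fluorescence slope after compound addition differing from the mean of all tested samples at 99.7% confidence, mostly higher but some lower; inactive = the rest.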

A short description of assay [1]: inhibitors of TNFa-induced NFkB p65 translocation, primary screen, imaging, HUVEC, MLSMR starter and 10KST1 sets (AID 438;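 active = inhibition above 20% together with a positive visual image hit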;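 note: compound added about 3h40 before a 20 min TNFalpha stimulation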;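 for inhibition: signal is the nuclear over cytoplasmic p65 intensity ratio per well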). The conditions noted are these: HUVEC TNFa-induced p65 nuclear translocation; cell count: measured here: nuclei count (cytotoxicity indicator), at 2.08 µM; inhibition: at 2 µM, stronger effect = higher value, 0% TNFa-plus-vehicle, 100% no-TNFa wells.
Assay [2] can be described thus: endothelial E-selectin expression blockers – imaging, HUVEC, immunofluorescence, MLSMR starter and 10KST1 sets, primary screen (AID 487;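 active = visually confirmed hit in the image check and inhibition above 20%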;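 for inhibition: signal is fraction of cell area covered by stained E-selectin grains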;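 for nuclei count: 100% = median nuclei count of all wells on the same plate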). The conditions noted are these: HUVEC TNFalpha-induced E-selectin immunofluorescence imaging, at 2 µM; inhibition: stronger effect = higher value; nuclei count: measured here: cell number, toxicity.
A short description of assay [3]: Primary imaging screen for DUSP6 inhibitors that restore phospho-Erk in transfected HeLa cells, chemical complementation (AID 609;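 active = compounds giving at least 50% inhibition in the cell-based MKP-3 phosphatase rescue imaging test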;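 for inhibition: phospho-Erk level distribution per well compared with pooled transfected vehicle control wells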). The conditions noted are these: HeLa MKP-3 transfected, phospho-Erk imaging KS statistic, at 10 µM, cells stimulated with TPA for 15 min.
Assay [4] concerns the target Dual specificity protein phosphatase 6 (Homo sapiens) (UniProt Q16828). The description is as above. The settings on record: HeLa MKP-3 transfected, phospho-Erk imaging KS statistic; at 10 µM; stronger effect = higher value; cells stimulated with TPA for 15 min.
The target of assay [5] is Voltage-gated potassium channel subunit beta-2 (Rattus norvegicus) (UniProt P62483). Put plainly: inhibitors of rat Kvbeta2 reductase activity – biochemical, NADPH fluorescence, primary screen (AID 622;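 active = fluorescence slope higher than the sample average by over 3 SD, cut at about -0.22 in these data, passing the limit was not always enough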;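 note: slope of raw intensity against log time taken from 70 to 1610 s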). The settings on record: recombinant KvBeta, 4-cyanobenzaldehyde reduction, at 10 µM, stronger effect = higher value.
Assay [6] shares this target. As to the kind of experiment: enhancers of rat Kvbeta2 NADPH turnover – biochemical, NADPH fluorescence, primary screen (AID 623;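 active = NADPH fluorescence slope more negative than the mean of all samples by about 3 SD, 99.7% confidence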;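 note: fluorescence intensity change per second fitted from 20 to 320 s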). The settings on record: Recombinant KvBeta, NADPH fluorescence decrease slope, 10 min; at 10 µM; stronger effect = lower value.
Assay [7] has as its target Muscarinic acetylcholine receptor M4 (Homo sapiens) (UniProt P08173). Put plainly: M4-linked GIRK flux change, two-sided – cell-based, HEK293 M4/GIRK, thallium flux, BTC-AM, M4 allosteric agonist project, primary screen (AID 625).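 Note: thallium influx through GIRK channels coupled to M4 in HEK293 cells with BTC-AM dye.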 The settings on record: at 10 µM, actives lie on both sides. In short, it runs like this:
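Material: HEK293 cells with M4 receptor and GIRK channels; Times: cells overnight at 37 °C, BTC-AM loading 1 h, reads 2 min total; Technique: kinetic BTC-AM fluorescence sampled at 1 Hz, 10 s pre-addition baseline; Read-out basis: slope over 15–24 s of trace normalized to starting intensity; Controls: carbachol positive, DMSO negative.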

Assay [8] in a line: inhibitors of larval lipid processing in zebrafish, primary screen, whole organism, PED6 fluorescence, gall bladder and intestine (AID 686;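 active = a full or partial loss of lipid-probe fluorescence in the fish gall bladder, intestine or both, judged by eye; inactive = no fluorescence loss, or compound toxic to the fish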;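 note: larvae 5 to 7 days old with five fish per well; signal comes from phospholipase A2 cleavage of quenched PED6 carried via bile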). The settings on record: Zebrafish larvae PED6 lipid processing, fluorescence scoring; screened at 20 µM (by protocol). In short, it runs like this: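 Incubation: overnight exposure of larvae to compound plus PED6 / Test system: live zebrafish larvae aged 5-7 days, whole organism / Amount: 5 larvae per well / Read-out basis: visual per-well fluorescence inhibition score / Signal: visual fluorescence microscopy scoring of gall bladder, gut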

Assay [9] can be described thus: loss of swimming-algae plug formation – whole organism, Chlamydomonas reinhardtii, WT vs cilia-less mutant, absorbance, 96-well, primary screen (AID 463189;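 active = inhibition at or above 50% relative to wild type and mutant plate controls; inactive = inhibition below 50%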;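 note: 0% = wild type cc124 cells in DMSO and 100% = ciliumless bld1 mutant cells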). The settings on record: Chlamydomonas reinhardtii gravitaxis, OD600 absorbance, 2 days; at 10 µM; stronger effect = higher value.
Setting [10] is: measured here: cell density z-score.
Setting [11] is: measured here: nuclear c-Myc green intensity z-score.
Where [12] appears, read: measured here: nuclear pErk red intensity z-score, stronger effect = higher value.

Chain of Voltage-gated potassium channel subunit beta-2 (Rattus norvegicus) (P62483 whole entry, looked up): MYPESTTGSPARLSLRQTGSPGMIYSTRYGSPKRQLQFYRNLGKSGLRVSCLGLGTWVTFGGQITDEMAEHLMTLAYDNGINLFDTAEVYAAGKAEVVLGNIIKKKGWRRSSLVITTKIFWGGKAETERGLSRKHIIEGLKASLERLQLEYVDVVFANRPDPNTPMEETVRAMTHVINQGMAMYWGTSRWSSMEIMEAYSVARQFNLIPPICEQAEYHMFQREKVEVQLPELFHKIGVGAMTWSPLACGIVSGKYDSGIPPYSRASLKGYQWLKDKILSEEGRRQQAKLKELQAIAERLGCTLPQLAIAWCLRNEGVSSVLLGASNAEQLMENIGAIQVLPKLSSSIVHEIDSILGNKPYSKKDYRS
Chain of Muscarinic acetylcholine receptor M4 (Homo sapiens) (P08173 whole entry, looked up): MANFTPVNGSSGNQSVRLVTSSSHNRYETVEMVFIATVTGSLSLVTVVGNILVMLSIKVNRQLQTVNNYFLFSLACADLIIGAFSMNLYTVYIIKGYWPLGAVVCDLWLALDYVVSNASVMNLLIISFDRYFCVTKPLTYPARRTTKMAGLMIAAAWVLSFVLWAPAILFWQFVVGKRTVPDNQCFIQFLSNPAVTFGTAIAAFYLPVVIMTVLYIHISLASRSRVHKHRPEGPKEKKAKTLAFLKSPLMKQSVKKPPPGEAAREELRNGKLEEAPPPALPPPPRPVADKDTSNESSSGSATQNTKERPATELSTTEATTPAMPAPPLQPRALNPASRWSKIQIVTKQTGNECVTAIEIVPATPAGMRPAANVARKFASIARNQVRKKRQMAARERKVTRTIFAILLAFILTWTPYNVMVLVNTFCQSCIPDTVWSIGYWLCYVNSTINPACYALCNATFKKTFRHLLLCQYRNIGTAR
Chain of Dual specificity protein phosphatase 6 (Homo sapiens) (Q16828 whole entry, looked up): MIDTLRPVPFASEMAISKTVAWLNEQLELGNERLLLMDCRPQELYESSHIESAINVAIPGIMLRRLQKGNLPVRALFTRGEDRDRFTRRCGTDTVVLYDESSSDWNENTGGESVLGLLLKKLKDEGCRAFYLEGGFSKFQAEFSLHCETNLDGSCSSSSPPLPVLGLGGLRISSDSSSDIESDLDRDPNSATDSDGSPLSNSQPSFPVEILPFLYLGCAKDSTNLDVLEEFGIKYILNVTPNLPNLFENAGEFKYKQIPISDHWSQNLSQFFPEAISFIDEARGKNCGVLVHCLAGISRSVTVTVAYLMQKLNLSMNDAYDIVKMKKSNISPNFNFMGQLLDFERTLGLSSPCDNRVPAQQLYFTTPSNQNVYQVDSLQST

As for `CC12CN3CC(=O)N4CC5(C)CN(CC(C)(C4)C5=O)C(=O)CN(C1)CC(C)(C3)C2=O`, the cell count in assay [1] stood at 523. The inhibition in assay [1] is -11.2% (inactive); in assay [2], -128% (inactive); in [4] it was 1.42% (inactive); in [9], 6.7% (inactive). Further, the nuclei count in [2] was determined as 144%. In addition, the z-score in assay [3] (setting [10]) is 0.984; in assay [3] (setting [11]), -0.638; in assay [3] (setting [12]), -0.379. Besides, the fluorescence slope in [5] is -0.485 (inactive); in assay [7] it was 0.00461 (inactive). For the same molecule, the NADPH fluorescence slope in assay [6] is -0.000104 (inactive). The molecule was called inactive in assay [8].
`COc1ccc(C2Nc3ccccc3C(=O)N2Cc2ccco2)cc1CN1C(=O)c2ccccc2C1=O` (stereo unspecified): in [1], the cell count is 691. Besides, the inhibition in [1] is -6.9% (inactive); in assay [2], 20.3% (inactive); in assay [4], 9.07% (inactive); in assay [9], 8.71% (inactive). Besides, in [2], the nuclei count turned out to be 132%. Further, the z-score in assay [3] (setting [10]) is 0.751; in assay [3] (setting [11]), -1.72; in assay [3] (setting [12]), 0.41. The figures for the fluorescence slope in assay [5] and in assay [7] were -0.461 (inactive) and 0.00497 (inactive), respectively. Also, in assay [6], the NADPH fluorescence slope is -4.4e-05 (inactive). Also, the outcome in assay [8] was inactive.
As to `CC(C)OC(=O)c1c2nc3ccccc3nc2n2c1[nH]c(=O)c1ccccc12`, the cell count in assay [1] amounted to 519. The inhibition in assay [1] was 4% (inactive); in assay [2], -30.4% (inactive); in [4] it was 16.5% (inactive); in [9], 6.9% (inactive). In assay [2], this molecule gave a nuclei count of 96.9%. Moreover, the values for the z-score in assay [3] (setting [10]), in assay [3] (setting [11]) and in [3] (setting [12]) were 1.31, -1.51 and -0.702, respectively. Besides, the fluorescence slope is -0.445 (inactive) in assay [5] and 0.069 (active) in assay [7]. Further, the NADPH fluorescence slope in assay [6] is 2e-05 (inactive). The call in [8] was inactive.
Consider `CC(NC(=O)NCCCn1ccnc1)(C(F)(F)F)C(F)(F)F`, for which the cell count in [1] was 679. Further, the inhibition in assay [1] was 2.1% (inactive); in assay [2], -67.3% (inactive); in [4], -13.3% (inactive); in assay [9], 0.921% (inactive). In addition, the nuclei count in assay [2] amounted to 166%. Besides, the z-score in [3] (setting [10]) was -0.846; in [3] (setting [11]), -0.74; in [3] (setting [12]), 0.188. Moreover, the results for the fluorescence slope in assay [5] and in assay [7] were -0.438 (inactive) and 0.005 (inactive), respectively. Also, the NADPH fluorescence slope in [6] is -5.8e-05 (inactive). The outcome in assay [8] was inactive.
Turning to `CC1(C)Cc2c(C#N)c(SCc3nc4ccccc4[nH]3)nc(N3CCOCC3)c2CO1`, the cell count in assay [1] is 464. Moreover, the inhibition was -6.9% (inactive) in [1], -111% (inactive) in [2], 3.97% (inactive) in [4] and -18.5% (inactive) in assay [9]. The molecule also had a nuclei count in assay [2] of 99.1%. Further, the z-score was -1.63 in [3] (setting [10]), 0.58 in assay [3] (setting [11]) and -0.0845 in assay [3] (setting [12]). The fluorescence slope in assay [5] is -0.39 (inactive); in assay [7], 0.00539 (inactive). Besides, the NADPH fluorescence slope in assay [6] is 1.4e-05 (inactive). Further, the call in assay [8] was inactive.
Consider `N#Cc1nc(COc2ccccc2F)oc1NCCCn1ccnc1`, for which the cell count in assay [1] was 465. For the same molecule, the inhibition in assay [1] is -4% (inactive); in assay [2] it was -87.7% (inactive); in assay [4], -0.624% (inactive); in assay [9] it was -8.85% (inactive). For the same molecule, in assay [2], the nuclei count was determined as 136%. Besides, the results for the z-score in [3] (setting [10]), in assay [3] (setting [11]) and in [3] (setting [12]) were -0.925, 1.53 and 1.43, respectively. Besides, the fluorescence slope is -0.414 (inactive) in assay [5] and 0.00507 (inactive) in assay [7]. For the same molecule, the NADPH fluorescence slope in assay [6] was -2.3e-05 (inactive). For the same molecule, the result in assay [8] was inactive.
Consider `CCOCCn1c(SCc2c(F)cccc2Cl)nc2c1c(=O)[nH]c(=O)n2C`, for which the cell count in [1] turned out to be 620. Further, the inhibition was 3.9% (inactive) in assay [1], -40.4% (inactive) in assay [2], -9.53% (inactive) in [4] and -4.7% (inactive) in [9]. Moreover, the nuclei count in [2] came to 114%. The z-score is -0.473 in assay [3] (setting [10]), 0.0694 in assay [3] (setting [11]) and 0.197 in assay [3] (setting [12]). In addition, the figures for the fluorescence slope in [5] and in assay [7] were -0.472 (inactive) and 0.00638 (inactive), respectively. Further, in [6], the NADPH fluorescence slope is -4.5e-05 (inactive). Moreover, the molecule was called inactive in assay [8].
As to `COCc1[nH]nc2c1C(c1ccc(OC)cc1)C(C#N)=C(N)O2` (stereo unspecified), the cell count in [1] is 664. Also, the inhibition is -8.1% (inactive) in assay [1], 0.4% (inactive) in assay [2], -4.27% (inactive) in [4] and 0.628% (inactive) in assay [9]. Also, the nuclei count in assay [2] amounted to 142%. In addition, the z-score in [3] (setting [10]) was -1.64; in [3] (setting [11]), 0.0391; in assay [3] (setting [12]), -2.4. For the same molecule, the results for the fluorescence slope in [5] and in assay [7] were -0.477 (inactive) and 0.006 (inactive), respectively. The NADPH fluorescence slope in assay [6] is -6e-05 (inactive). Also, the call in assay [8] was inactive.
In the case of `Nc1ccc2oc(-c3ccccc3Cl)nc2c1`, the cell count in assay [1] was 644. In addition, the inhibition was -0.2% (inactive) in assay [1], 7.8% (inactive) in [2], -7.67% (inactive) in assay [4] and 26.6% (inactive) in [9]. The nuclei count in [2] is 145%. Also, the z-score in assay [3] (setting [10]) was 0.0664; in [3] (setting [11]) it was -0.553; in [3] (setting [12]) it was -0.135. Besides, the fluorescence slope in [5] was -0.136 (inactive); in [7], 0.00466 (inactive). Moreover, in assay [6], the NADPH fluorescence slope was -5.7e-05 (inactive). The call in assay [8] was inactive.
As for `CN(C)CCCOC(=O)c1ccc(Cl)cc1Cl`, the cell count in assay [1] was 542. In addition, the inhibition in assay [1] is 0% (inactive); in assay [2], -26.6% (inactive); in assay [4], -2.59% (inactive); in [9], 121% (active). Besides, the nuclei count in assay [2] came to 126%. Besides, the z-score in assay [3] (setting [10]) is -3.39; in assay [3] (setting [11]) it was 0.341; in assay [3] (setting [12]) it was 0.409. In addition, the fluorescence slope in assay [5] was -0.49 (inactive); in assay [7], 0.00455 (inactive). Besides, the NADPH fluorescence slope in assay [6] is -0.0001 (inactive). For the same molecule, the call in assay [8] was inactive.
In the case of `CCC(C)Nc1nc(OC)nc(N(C)C#N)n1` (stereo unspecified), the cell count in assay [1] is 675. Further, the inhibition is 7.6% (inactive) in assay [1], -32.5% (inactive) in [2], -9.53% (inactive) in assay [4] and 3.27% (inactive) in assay [9]. For the same molecule, in [2], the nuclei count amounted to 130%. The z-score in assay [3] (setting [10]) amounted to 0.721; in [3] (setting [11]), 0.541; in assay [3] (setting [12]), 0.135. The fluorescence slope in assay [5] was -0.431 (inactive); in assay [7] it was 0.00571 (inactive). Also, in [6], the NADPH fluorescence slope was -5.5e-05 (inactive). Moreover, the molecule was called inactive in [8].
With `CSc1nc2[nH]c3c(c2c2ncnn12)CCCC3`, in assay [1], the cell count was 547. Also, the inhibition in assay [1] was -3.6% (inactive); in assay [2], 37.3% (inactive); in assay [4], 1.98% (inactive); in assay [9], 44.1% (inactive). This molecule registered a nuclei count in [2] of 171%. The values for the z-score in [3] (setting [10]), in assay [3] (setting [11]) and in assay [3] (setting [12]) were -0.205, -0.317 and -0.0331, respectively. For the same molecule, the fluorescence slope is -0.379 (inactive) in assay [5] and 0.00321 (inactive) in assay [7]. In addition, the NADPH fluorescence slope in [6] is -4.9e-05 (inactive). Moreover, in assay [8], the molecule was classed as inactive.

A word on the inhibition: it is the change of the read-out against control, counted positive when it falls.
